Test results: ChEMBL document CHEMBL4414651, “Discovery and Optimization of Salicylic Acid-Derived Sulfonamide Inhibitors of the WD Repeat-Containing Protein 5-MYC Protein-Protein Interaction” (J Med Chem, 2019)
pKd: −log10 of the molar value. Active and inactive are the calls of the source. The rule behind the calls is not given here.

Experiments:
[1] = Apparent permeability from apical to basolateral side in MDCK cells; assay type: ADME, cell-based, Canis lupus familiaris; details: dog
Homo sapiens = species: Homo sapiens; test: Inhibition of human MLL1/WDR5/RBBP5/ASH2L/DPY30 complex assessed as reduction in histone methyl-transferase activity using H3-peptide as substrate
[2] = Solubility of the compound; assay type: physicochemical
Procedure, shortened: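 Kinetic solubility, measured by an outside contract lab using a standard commercial assay format.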

[3] = target: T1, WD repeat-containing protein 5 (Homo sapiens, UniProt P61964)
[4] = target: T1, WD repeat-containing protein 5; test: Binding affinity to N-terminal FLAG-tagged human full-length WDR5 expressed in HEK293T cells harboring human C-terminal HA-tagged c-MYC assessed as disruption of WDR5-c-MYC protein-protein interaction at 50 uM by SDS-PAGE based immunoblot assay; assay type: cell-based
[5] = Apparent permeability from basolateral to apical side in MDCK cells; assay type: ADME, cell-based, Canis lupus familiaris; details: dog
[6] = target: T1, WD repeat-containing protein 5; test: Binding affinity to N-terminal FLAG-tagged human full-length WDR5 expressed in HEK293T cells harboring human C-terminal HA-tagged c-MYC assessed as disruption of WDR5-RBBP5 protein-protein interaction at 50 uM by SDS-PAGE based immunoblot assay; assay type: cell-based
Procedure, shortened: (§1)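 HEK293 cells expressing FLAG-WDR5 and c-MYC-HA were kept in DMEM with 10% FBS, hygromycin B 50 μg/mL and puromycin 100 ng/mL. Lysates in Tris pH 8.0/NaCl/EDTA/1% Triton buffer were treated with compound at 50 μM or 6.25–50 μM. α-FLAG magnetic M2 beads, 2 h at 4 °C, then SDS-PAGE and α-RBBP5 immunoblot. Quantified against vehicle; at least two independent repeats.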

[7] = Protein binding in plasma (unknown origin) assessed as unbound fraction; assay type: ADME, cell-free
[8] = target: T1, WD repeat-containing protein 5; test: Binding affinity to N-terminal FLAG-tagged human full-length WDR5 expressed in HEK293T cells harboring human C-terminal HA-tagged c-MYC assessed as disruption of WDR5-c-MYC protein-protein interaction by SDS-PAGE based immunoblot assay; assay type: cell-based
[9] = target: T1, WD repeat-containing protein 5; test: Binding affinity to N-terminal FLAG-tagged human full-length WDR5 expressed in HEK293T cells harboring human C-terminal HA-tagged c-MYC assessed as disruption of WDR5-RBBP5 protein-protein interaction by SDS-PAGE based immunoblot assay; assay type: cell-based; procedure, shortened: as §1
[10] = target: T1, WD repeat-containing protein 5; test: Binding affinity to N-terminal FLAG-tagged human full-length WDR5 […] assessed as change in melting temperature at 10 uM by differential scanning fluorimetry
Procedure, shortened: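 Thermal shift (differential scanning fluorimetry) on WDR5, with compounds at 10 μM. Samples were run in triplicate, and ΔTm is the average melting-temperature shift read by fluorescence.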

[11] = target: T1, WD repeat-containing protein 5; test: Binding affinity to WDR5 (unknown origin) assessed as inhibition of WDR5-MLL1 protein-protein interaction by TR-FRET assay

SMILES | Papp [1] | inhibition (Homo sapiens) | solubility [2] | pKd [3] | Activity [4] | Papp [5] | Activity [6] | Fu [7] | Activity [8] | Activity [9] | ΔTm [10] | inhibition [11]
CNC(=O)c1cc(Cl)cc(NS(=O)(=O)c2cc(Br)ccc2O)c1O | 16.7 ×10⁻⁶ cm/s | Active | > 100 µM | 6.13 | Active | 14.1 ×10⁻⁶ cm/s | Active | < 0.0004% |  |  |  | 
CNC(=O)c1c(O)c(NS(=O)(=O)c2cc(Br)ccc2O)cc(C2CC2)c1F | 12.9 ×10⁻⁶ cm/s | Active | > 100 µM | 5.85 |  | 3.4 ×10⁻⁶ cm/s |  | < 0.0002% |  |  |  | 
CNC(=O)c1cc(C2(C#N)CCC2)cc(NS(=O)(=O)c2cc(Br)cc(Cl)c2O)c1O | 14 ×10⁻⁶ cm/s | Active | > 100 µM | 7.16 | Active |  | Active | < 0.0006% | Dose-dependent effect | Dose-dependent effect | 5.53 °C | 
N#CC1(c2cc(NS(=O)(=O)c3cc(Br)cc(Cl)c3O)c(O)c(C(=O)O)c2)CCC1 | 0.33 ×10⁻⁶ cm/s | Active | > 100 µM | 7.52 | Active |  | Active | < 0.0003% | Dose-dependent effect | Dose-dependent effect | 6.68 °C | inactive
